Measured values: ChEMBL document CHEMBL1165998, “Antihyperglycemic effect of catalpol in streptozotocin-induced diabetic rats” (2010)
Activity calls are given as the source filed them. The calls are words filed in the database; no cut-off is given here.

What was measured:
Rattus norvegicus [1] = assay: Antihyperglycemic effect in streptozotocin-induced diabetic Wistar rat assessed as reduction of plasma glucose level at 0.1 mg/kg, iv bolus after 30 mins; type: functional, organism-based; design: dose 0.1 mg/kg
How it was run: (§1)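 STZ (60 mg/kg) given to fasted rats; animals with plasma glucose of 20 mmol/L or more plus diabetic features were used two weeks later. Fasted rats got an i.v. bolus of catalpol in normal saline (0.01–0.15 mg/kg) or vehicle. Tail-vein blood was drawn under pentobarbital at 30 min. Glucose was read enzymatically in duplicate, and activity was calculated as [(Gi−Gt)/Gi]×100%. n=8 per group.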

Rattus norvegicus [2] = assay: Antihyperglycemic effect in iv bolus dosed streptozotocin-induced diabetic Wistar rat assessed as reduction of plasma glucose level after 30 mins; type: functional, organism-based; how it was run: as §1
Rattus norvegicus [3] = assay: Antihyperglycemic effect in streptozotocin-induced diabetic Wistar rat assessed as reduction of plasma glucose level at 0.15 mg/kg, iv bolus after 30 mins; type: functional, organism-based; design: dose 0.15 mg/kg; how it was run: as §1
Rattus norvegicus [4] = assay: Antihyperglycemic effect in streptozotocin-induced diabetic Wistar rat assessed as reduction of plasma glucose level at 0.1 mg/kg, iv bolus after 30 mins relative to untreated control; type: functional; design: scale not given: the % may be the effect or the level left; how it was run: as §1
Rattus norvegicus [5] = assay: Antihyperglycemic effect in streptozotocin-induced diabetic Wistar rat assessed as reduction of plasma glucose level at 0.01 mg/kg, iv bolus after 30 mins relative to untreated control; type: functional; design: scale not given: the % may be the effect or the level left; how it was run: as §1
Soleus muscle = assay: Increase in uptake of 2-[1-14C]-deoxy-D-glucose in streptozotocin-induced diabetic Wistar rat isolated soleus muscle after 30 mins by beta counter; type: functional, tissue-based
How it was run: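 Soleus strips came from STZ-diabetic rats. They were preincubated 30 min in KRBB (pH 7.4, 37 °C, 1 mmol/L glucose, 1% BSA, 5% CO2/O2), then exposed 30 min to test agent (10-8–10-6 M). Next came 5 min with 2-[1-14C]-deoxy-D-glucose (1 µCi/mL). Tissue was digested in NaOH and counted by β-counter. Non-specific uptake with 20 µmol/L cytochalasin B was subtracted. n=8.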

Hepatocyte = assay: Increase in glycogen synthesis in streptozotocin-induced diabetic Wistar rat hepatocyte assessed as [U14C]glucose incorporation in to glycogen […] by ethanol precipitation assay; type: functional, cell-based
How it was run: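 Hepatocytes from STZ-diabetic rats were isolated by collagenase perfusion (>90% viable by trypan blue). After 30 min preincubation in KRBB at 37 °C, they were incubated with [U-14C]-glucose (0.25 µCi/mL) plus test agent (10-8–10-6 M) for 1 h with shaking. Glycogen label was measured by ethanol precipitation and expressed as pmol/mg protein. n=8; compared against vehicle blanks.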

Rattus norvegicus [6] = assay: Antihyperglycemic effect in normal Wistar rat assessed as attenuation of increase of plasma glucose level at 0.1 mg/kg, iv bolus measured 5 mins after intravenous glucose challenge test
Rattus norvegicus [7] = assay: Antihyperglycemic effect in normal Wistar rat assessed as attenuation of increase of plasma glucose level at 0.1 mg/kg, iv bolus measured 20 mins after intravenous glucose challenge test
Rattus norvegicus [8] = assay: Antihyperglycemic effect in normal Wistar rat assessed as attenuation of increase of plasma glucose level at 0.1 mg/kg, iv bolus measured 30 mins after intravenous glucose challenge test
Rattus norvegicus [9] = assay: Antihyperglycemic effect in streptozotocin-induced diabetic Wistar rat assessed as reduction of plasma glucose level at 100 mg/kg, po relative to untreated control; design: scale not given: the % may be the effect or the level left

SMILES	Activity (Rattus norvegicus [1])	Activity (Rattus norvegicus [2])	Activity (Rattus norvegicus [3])	Activity (Rattus norvegicus [4]) [%]	Activity (Rattus norvegicus [5]) [%]	Activity (Soleus muscle)	Activity (Hepatocyte)	Activity (Rattus norvegicus [6])	Activity (Rattus norvegicus [7])	Activity (Rattus norvegicus [8])	Activity (Rattus norvegicus [9]) [%]
OC[C@H]1O[C@@H](O[C@@H]2OC=C[C@H]3[C@H](O)[C@@H]4O[C@]4(CO)[C@@H]23)[C@H](O)[C@@H](O)[C@@H]1O [CATALPOL]	Active	Dose-dependent effect	Active	24.33	8.53	Dose-dependent effect	Dose-dependent effect	Active	Active	inactive	
CN(C)C(=N)NC(=N)N [METFORMIN]											32
